Publication PMC11956937 (bioRxiv, 2025)

Legend:
human TOP1 = target: T1, human TOP1 (Homo sapiens, UniProt P11387); experiment: Inhibition of human TOP1 relaxation activity; type: biochemical; conditions: comparison of IC50 values for TOP3B and TOP1 relaxation
T1 sequence (P11387 1-765): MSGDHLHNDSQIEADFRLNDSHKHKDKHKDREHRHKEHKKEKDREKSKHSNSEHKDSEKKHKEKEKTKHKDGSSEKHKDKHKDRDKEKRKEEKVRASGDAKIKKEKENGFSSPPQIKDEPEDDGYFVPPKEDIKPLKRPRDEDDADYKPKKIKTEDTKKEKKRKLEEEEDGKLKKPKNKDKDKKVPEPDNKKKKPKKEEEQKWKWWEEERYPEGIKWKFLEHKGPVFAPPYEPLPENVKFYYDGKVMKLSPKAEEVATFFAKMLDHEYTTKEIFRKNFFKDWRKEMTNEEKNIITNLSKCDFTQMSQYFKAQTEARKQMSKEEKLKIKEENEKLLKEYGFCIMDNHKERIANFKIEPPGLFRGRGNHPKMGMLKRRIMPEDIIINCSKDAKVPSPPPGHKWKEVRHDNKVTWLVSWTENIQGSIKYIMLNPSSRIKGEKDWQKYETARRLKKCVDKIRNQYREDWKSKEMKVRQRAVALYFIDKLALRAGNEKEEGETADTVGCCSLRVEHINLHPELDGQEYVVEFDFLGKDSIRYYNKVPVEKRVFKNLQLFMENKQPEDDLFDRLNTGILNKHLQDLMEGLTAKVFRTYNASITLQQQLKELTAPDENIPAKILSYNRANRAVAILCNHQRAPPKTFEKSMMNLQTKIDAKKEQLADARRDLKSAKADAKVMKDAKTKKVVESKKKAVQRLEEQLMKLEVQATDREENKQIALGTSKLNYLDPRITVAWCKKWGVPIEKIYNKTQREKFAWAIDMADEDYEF
Procedure, shortened: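 Recombinant human TOP1 expressed in S. cerevisiae EKY3, 1 unit, with 200 ng supercoiled pBAD/Thio plasmid in 10 mM Tris-HCl pH 8.0, 150 mM NaCl, 1 mM EDTA, 0.1 mM spermidine, 0.1 mg/mL BSA, 5% glycerol; 37 °C, 30 min; SDS stop. Run on 1% agarose in TAE, 20 h at 25 V; ethidium bromide stain. Remaining supercoiled DNA quantified as % inhibition vs DMSO; TOP1 IC50 compared with TOP3B IC50.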

human TOP3B = human TOP3B (Homo sapiens, UniProt O95985); experiment: Inhibition of human TOP3B relaxation of supercoiled DNA; type: biochemical; conditions: for Inhibition of the DNA relaxation activity of human TOP3B: tested at up to 200 μM concentration
human TOP3B, sequence (O95985 whole entry): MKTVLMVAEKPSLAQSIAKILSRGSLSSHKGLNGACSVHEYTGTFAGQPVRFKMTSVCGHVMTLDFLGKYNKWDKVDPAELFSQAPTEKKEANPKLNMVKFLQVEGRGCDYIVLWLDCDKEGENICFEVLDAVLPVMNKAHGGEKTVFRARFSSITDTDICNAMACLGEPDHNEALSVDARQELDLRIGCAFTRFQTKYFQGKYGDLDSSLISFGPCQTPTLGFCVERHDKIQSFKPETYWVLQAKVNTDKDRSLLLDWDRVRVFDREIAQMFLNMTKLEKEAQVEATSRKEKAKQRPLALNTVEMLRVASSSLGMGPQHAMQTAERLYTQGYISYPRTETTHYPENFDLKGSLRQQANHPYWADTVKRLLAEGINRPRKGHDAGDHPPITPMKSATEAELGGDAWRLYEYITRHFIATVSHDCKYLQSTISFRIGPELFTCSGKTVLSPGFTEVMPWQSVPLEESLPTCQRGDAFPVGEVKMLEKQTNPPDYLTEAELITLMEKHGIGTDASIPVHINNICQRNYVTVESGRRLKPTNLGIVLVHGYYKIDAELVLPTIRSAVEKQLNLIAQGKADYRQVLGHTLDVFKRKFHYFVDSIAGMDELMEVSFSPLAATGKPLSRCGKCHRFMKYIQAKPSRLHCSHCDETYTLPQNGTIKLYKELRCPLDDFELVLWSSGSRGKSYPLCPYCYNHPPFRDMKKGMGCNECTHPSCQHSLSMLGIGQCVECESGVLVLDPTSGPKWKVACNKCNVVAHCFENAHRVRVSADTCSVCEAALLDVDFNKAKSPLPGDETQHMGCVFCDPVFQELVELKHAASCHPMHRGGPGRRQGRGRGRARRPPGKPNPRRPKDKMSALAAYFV
human TOP3B, sequence (Q9H7E2 whole entry partner): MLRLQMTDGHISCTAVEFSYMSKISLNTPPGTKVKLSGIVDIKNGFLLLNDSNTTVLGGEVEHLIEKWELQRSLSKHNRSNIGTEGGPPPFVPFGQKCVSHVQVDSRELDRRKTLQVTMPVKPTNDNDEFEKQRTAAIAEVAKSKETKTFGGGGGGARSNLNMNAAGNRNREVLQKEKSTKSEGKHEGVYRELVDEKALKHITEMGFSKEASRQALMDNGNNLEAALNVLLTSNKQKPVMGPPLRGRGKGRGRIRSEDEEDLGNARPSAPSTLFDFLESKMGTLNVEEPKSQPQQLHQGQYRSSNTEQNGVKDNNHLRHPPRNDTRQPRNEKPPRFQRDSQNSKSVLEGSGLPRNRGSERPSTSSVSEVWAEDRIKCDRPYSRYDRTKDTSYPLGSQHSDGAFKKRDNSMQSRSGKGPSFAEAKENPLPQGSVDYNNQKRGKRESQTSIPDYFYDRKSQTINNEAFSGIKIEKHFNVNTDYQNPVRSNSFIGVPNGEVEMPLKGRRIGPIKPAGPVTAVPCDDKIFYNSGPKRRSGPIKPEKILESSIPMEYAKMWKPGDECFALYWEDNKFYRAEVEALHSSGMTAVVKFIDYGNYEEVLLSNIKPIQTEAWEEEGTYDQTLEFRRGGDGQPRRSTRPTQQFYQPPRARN
Procedure, shortened: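 TOP3B (Sf9-expressed, GST/gel-filtration purified) and E. coli-expressed His-TDRD3 each at 18 nM, then DMSO or test compound, then 500 ng supercoiled pBAD/Thio plasmid; 20 mM HEPES-KOH pH 7.5, 5 mM MgCl2, 1 mM DTT, 0.1 mg/ml BSA; 37 ℃, 1 h. SDS/proteinase K stop; 1% agarose with 5 μg/mL chloroquine, SYBR Gold. Relaxed DNA gives % inhibition vs DMSO; 200 μM screen, IC50 from serial dilutions, 3–4 repeats.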

Structure (SMILES) | Selectivity for inhibition of human TOP3B versus TOP1 (human TOP1) | IC50 (human TOP3B) [µM] | Inhibition of the DNA relaxation activity of human TOP3B (human TOP3B)
Nc1nc(Nc2ccc3c(c2)CC[C@@H](N2CCCC2)CC3)nn1-c1cc2c(nn1)-c1ccccc1CCC2 [bemcentinib] | inhibits TOP3B with greater potency than TOP1 | 34.3 | Inhibition was observed
CN1CCN(C2CCN(C(=O)Nc3cc(Oc4ccc(NC(=O)C5(C(=O)Nc6ccc(F)cc6)CC5)c(F)c4)ccn3)CC2)CC1 [golvatinib] | – | – | Inhibition was observed only for bemcentinib
Cc1cn(-c2cc(NC(=O)c3ccc(C)c(Nc4nccc(-c5cccnc5)n4)c3)cc(C(F)(F)F)c2)cn1 [nilotinib] | – | – | Inhibition was observed only for bemcentinib
Cc1cn(-c2cc(NC(=O)c3ccc(C)c(Nc4nccc(-c5cnccn5)n4)c3)cc(C(F)(F)F)c2)cn1 [radotinib] | – | – | Inhibition was observed only for bemcentinib
CNC(=O)c1cc(Oc2ccc(NC(=O)Nc3cc(C(C)(C)C)nn3-c3ccc4ncccc4c3)c(F)c2)ccn1 [rebastinib] | – | – | Inhibition was observed only for bemcentinib
Cc1cc(Nc2ncnc3ccc(NC4=NC(C)(C)CO4)cc23)ccc1Oc1ccn2ncnc2c1 [tucatinib] | – | – | Inhibition was observed only for bemcentinib
